The record followed here is ChEMBL document CHEMBL4513216, “Probing the Open Global Health Chemical Diversity Library for Multistage-Active Starting Points for Next-Generation Antimalarials” (ACS Infect Dis, 2020).

The data set is described as follows: Toxicity liver stage against HepG2, at 10uM. It counts as cell-based. Also noted: test concentration 10 uM, cell line HepG2-A16-CD81EGFP. The conditions noted are these: human, HepG2-A16-CD81EGFP cells; read-out: INHIBITION
The method in brief: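 Uninfected HepG2-A16-CD81EGFP cells, 3 × 10^3 per well, 1536-well, plated on prespotted compound at 10 μM final, parasite-free screening media added to match infected plates; puromycin 10 μM positive, DMSO 0.5% negative; run in parallel with 48 h PbLuc assay at 37 °C, 5% CO2; viability by CellTiter-Glo luminescence, normalized to controls.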
Take `CCCOCCN1CCc2[nH]c(-c3ccc(OC)cc3)nc2C1`: the cytotoxicity at 10 µM is -113%.
For the molecule `c1cnc(-c2nn3c(CN4CCCCC4)nnc3s2)cn1`, the cytotoxicity at 10 µM worked out at 5.31%.
With `O=C(CN1CCc2cncnc2C1)NCCOc1ccccc1` the figure was -6.78%; with `Cc1cnn(CC2CCCN2C(=O)Cc2cccs2)c1` (centres undefined), -0.704%.
For `Cc1cnn(C2CCCN(C(=O)Cc3ccc(-n4cccn4)cc3)C2)c1` (centres undefined), the cytotoxicity at 10 µM turned out to be 2.55%.
The result for `Cc1ccc(NCc2ccc(C#N)cc2)cc1-n1cnnn1` reads -0.657%.
With `COc1ccc([C@@H]2CN(c3cc(OC)nc(N)n3)C[C@H]2N(C)C)cc1` the figure was 15%; with `Cc1nc(CN2C(=O)COC3(CCN(C(N)=O)CC3)C2C)cs1` (centres undefined), -130%; with `CC1CS(=O)(=O)CCN1CCCc1ccc(C(F)(F)F)cc1` (centres undefined), 0.715%.
Consider `O=C(N[C@]12CC1CN(C(=O)c1ccco1)C2)c1ccco1` (some centres undefined), for which the cytotoxicity at 10 µM is -0.479%.
The result for `COCC(=O)N1C[C@@H](c2cc(O)nc(C)n2)[C@H](c2ccccc2F)C1` reads 5.62%; that for `O=S(=O)(NC1CCC12CCN(CC1CCOCC1)CC2)c1ccccc1` (centres undefined), -1.34%.
The result for `CSc1ncccc1C(=O)N(CCO)Cc1ccccc1` reads 2.22%; that for `O=C(N[C@@H]1CN(Cc2ccccn2)[C@@H]2COC[C@@H]21)C1CCC1`, 8.67%.
With `COc1ccc2c(ccn2CCCN)c1` the figure was -3.91%; with `Cc1cc(C)c(CNC(=O)NCc2ccc(F)c(C)c2)c(=O)[nH]1`, -12.8%; with `CCOc1cc(C(=O)O)cc(-c2ccccc2)c1OC`, -9.88%.
For `CN1CC[C@]2(CN(CC3CCOCC3)C[C@H]2c2ccccc2)C1=O`, the cytotoxicity at 10 µM is -1.18%.
The result for `Cc1ccc(N2CCCN(C(=O)C(C)OCC3CC3)CC2)nn1` (centres undefined) reads 0.0479%; that for `CC(C)c1noc(CCCC(=O)N2CCN(Cc3ccccn3)CC2)n1`, -1.79%; that for `Cc1ccc(CN2CCc3c(nnn3C)C2COCc2ccccc2)s1` (centres undefined), -110%.
The result for `O=C(c1ccnc(N2CCOC(C(F)(F)F)C2)c1)N1CCCC1` (centres undefined) reads -3.5%; that for `Cc1nc([C@H]2C[C@@H]3CCN(Cc4cnn(C)c4)C[C@H]3O2)sc1C`, -1.96%.
Consider `CCN(Cc1ccoc1)C(=O)Nc1ccccc1CN(C)C(C)=O`, for which the cytotoxicity at 10 µM amounted to 4.55%.
Regarding `O=C(CN1CCN(CCO)CC1)NCc1ccc(Cl)s1`, the cytotoxicity at 10 µM is 9.3%.
With `CCCS(=O)(=O)N1CCC2(CC1)CC(Nc1ncccn1)CO2` (centres undefined) the figure was -0.00726%.
The result for `CN(Cc1cnn(C)c1)c1nccc(-c2cc(C(=O)O)ccn2)n1` reads -7.33%.
With `Cn1nc(C(=O)N2CCOCC2)cc1C(=O)Nc1c(Cl)cccc1Cl` the figure was 12%; with `Cc1ccc(C)c(OC2CCN(C(=O)c3ccc(C)[nH]c3=O)CC2)c1`, 2.87%; with `CC(C)C[C@H](Nc1nc(C2CCCC2)nc2c1cnn2C)C(N)=O`, -42.3%.
Take `Cc1ccc(CN2C[C@@H]3COC[C@]3(COc3ccc(C#N)cn3)C2)o1`: the cytotoxicity at 10 µM is 0.777%.
Turning to `COc1ccc(CC2(CO)CCN(c3cc(C#N)ccn3)CC2)cc1`, the cytotoxicity at 10 µM turned out to be 8.86%.
Turning to `Cc1ccc(-c2cc(CNC(=O)N3CCSCC3)on2)cc1`, the cytotoxicity at 10 µM turned out to be 2.7%.
For the molecule `NS(=O)(=O)CCCNC(=O)c1cnc(-c2ccsc2)s1`, the cytotoxicity at 10 µM was -9.59%.
The result for `CCOc1ccc(Br)cc1-c1cc(N)[nH]n1` reads -2.97%.
In the case of `O=C(c1ccc[nH]1)N1CCCC1c1nc(-c2ccccc2)n[nH]1` (centres undefined), the cytotoxicity at 10 µM came to 2.57%.
The result for `Cc1ccc(NCCNC(=O)C2Cc3cc(C)c(C)cc3O2)nn1` (centres undefined) reads 3.34%; that for `O=C(NCc1ccco1)[C@H]1C[C@@H]2CCN(c3nncs3)C[C@H]2O1`, 1.84%.
With `Cc1cc(C)n(CC2CN(Cc3cccnc3)CCO2)n1` (centres undefined) the figure was -3.08%.
